Screening results (PubChem)
Rows were chosen to be rich in hits. Some 4.5% of all compounds tested hit in one or more screens of this group.
CHO parental Ca: counter-screen for OX1R antagonists: effect in parental CHO cells; parental CHO-K1, ATP-induced calcium, Fluo-8 fluorescence; inhibition, % at 5.6 µM; hit rate 0.63% among 330,000; AID 463079;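 active = inhibition above that plate's mean sample inhibition plus 3 SD, cut at about 26% in these data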;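 note: 0% = ATP-challenged DMSO wells and 100% = DMSO wells without ATP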
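Assay system: untransfected parental CHO cell line. Also added: ATP agonist challenge. Dosing: one dose, 5.6 µM nominal. Measured by: Fluo-8 fluorescence. Read-out: % inhibition. Benchmarks: ATP wells versus no-ATP DMSO wells. Repeats: no replicates.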
TAAR1 antagonist: human TAAR1 antagonism | CHO RD-HGA16 TAAR1, Fluo-8 calcium fluorescence, antagonist | inhibition, % at 3 µM | hit rate 1.5% among 360,000 | AID 624466;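 active = inhibition above a per-plate cutoff, the mean inhibition of test compounds on that plate plus 3 SD, cut at about 49% in these data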;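 note: 0% = DMSO plus EC80 beta-PEA response and 100% = DMSO alone without agonist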
Target sequence (Q96RJ0 whole entry, looked up): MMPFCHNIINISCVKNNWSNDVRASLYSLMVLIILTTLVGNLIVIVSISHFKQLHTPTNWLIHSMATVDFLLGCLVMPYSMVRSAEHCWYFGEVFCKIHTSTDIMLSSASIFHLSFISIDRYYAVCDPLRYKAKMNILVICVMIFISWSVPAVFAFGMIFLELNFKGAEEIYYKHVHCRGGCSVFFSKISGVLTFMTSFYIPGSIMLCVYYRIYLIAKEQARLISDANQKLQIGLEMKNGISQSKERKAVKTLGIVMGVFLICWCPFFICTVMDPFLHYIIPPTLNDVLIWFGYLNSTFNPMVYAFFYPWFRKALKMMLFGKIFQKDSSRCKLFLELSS
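test system = CHO RD-HGA16 cells bearing hTAAR1 | replication = singlicate | controls = DMSO-only wells and EC80 β-PEA-stimulated wells | reagent = EC80 β-phenethylamine stimulus | read-out basis = percent inhibition of PEA-evoked calcium signal, max/basal emission ratio | schedule = seeding 17-24 h prior, 75-min 37 °C, 30-min RT dye loading | signal = kinetic Fluo-8 calcium fluorescence measurement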
OX1R antag-1: antagonists of human orexin 1 receptor; CHO/OX1R cells, Fluo-8 calcium fluorescence, orexin A; hit rate 0.43% among 330,000; inhibition, % at 5 µM; AID 434989;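 active = inhibition above its plate's threshold, mean inhibition of all tested compounds on the plate plus 3 SD, cut at about 37% in these data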;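 note: 0% = orexin A challenge wells and 100% = SB-334867-A antagonist wells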
Target sequence (O43613 whole entry, looked up): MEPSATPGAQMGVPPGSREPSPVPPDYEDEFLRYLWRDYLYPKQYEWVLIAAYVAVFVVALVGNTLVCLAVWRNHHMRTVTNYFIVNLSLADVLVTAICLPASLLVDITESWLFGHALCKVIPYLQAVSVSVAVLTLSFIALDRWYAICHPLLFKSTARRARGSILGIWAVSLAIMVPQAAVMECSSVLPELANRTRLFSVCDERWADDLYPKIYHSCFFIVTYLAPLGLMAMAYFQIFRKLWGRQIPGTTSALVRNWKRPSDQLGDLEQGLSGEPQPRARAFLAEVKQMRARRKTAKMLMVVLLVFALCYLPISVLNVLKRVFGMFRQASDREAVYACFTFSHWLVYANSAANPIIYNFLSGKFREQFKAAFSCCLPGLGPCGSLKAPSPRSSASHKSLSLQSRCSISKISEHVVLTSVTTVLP
GPR7 antagonist: blocks human GPR7 receptor signaling | P48145 | GPR7-expressing cells, fluorescence antagonist assay | inhibition, % at 4.4 µM | hit rate 1.1% among 290,000 | AID 1861; in the data active = inhibition above about 16%, passing the limit was not always enough;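 note: cells stimulated with the agonist NPW; 0% = agonist with vehicle and 100% = vehicle without agonist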
TAAR1 agonist: agonists of human TAAR1 | activation, % at 3 µM | hit rate 0.99% among 360,000 | Q96RJ0 | CHO RD-HGA16 TAAR1, Fluo-8 calcium fluorescence; vehicle wells 0%, saturating PEA agonist 100% | AID 624467;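 active = activation above the mean activation of all test compounds in the run plus 3 SD, cut at about 38% in these data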
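test system = CHO RD-HGA16 cells carrying human TAAR1 plus Gα16 | schedule = 17-24 h seeding, 75 min 37 °C dye, 30 min RT | compound dosing = 3 µM single concentration | control set = DMSO and PEA EC100 | replicates = n 1 | signal = Fluo-8 fluorescence, 5 s baseline then 140 s kinetic read | measure = percent activation vs PEA EC100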
OX1R antag-2: blocks the human orexin 1 receptor; OX1R-expressing cells, FRET antagonist read-out; inhibition, % at 6.6 µM; hit rate 1.8% among 330,000; AID 485270; in the data active = inhibition mostly above about 38%, no sharp cut-off; inactive = mostly below about 40%;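 note: 0% = agonist challenge alone and 100% = reference antagonist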
TAAR1 nonsel count: nonselective antagonism, TAAR1 counter-screen; AID 651780; hit rate 77% among 2,400; inhibition, % at 3 µM; counterscreen cell line, calcium fluorescence, antagonist mode; shares compounds with TAAR1 antagonist; in the data active = inhibition above about 22%;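 note: CHO-Ga16 host cells stimulated with ATP at an EC80 level; 0% = agonist EC80 plus vehicle and 100% = vehicle without agonist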
TAAR1 antag conf: confirmation of human TAAR1 antagonists. shares compounds with TAAR1 antagonist. TAAR1-expressing cells, fluorescence antagonist read-out. inhibition, % at 3 µM. hit rate 40% among 2,400; in the data active = inhibition above about 49%;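 note: CHO-Ga16 host cells challenged with agonist PEA near its EC80; 0% = agonist at EC80 plus vehicle and 100% = vehicle with no agonist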
Ga16 ag counter: nonselective Ga16 agonist in TAAR1 antagonist counter-screen. shares compounds with TAAR1 antagonist. Ga16-expressing cells, calcium fluorescence, agonist counterscreen. activation, % at 3 µM. hit rate 18% among 2,400. AID 651953; in the data active = activation above about 12%;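 note: 0% = vehicle wells and 100% = saturating stimulus response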
TAAR1 ag counter: activates human TAAR1 in antagonist counter-screen. shares compounds with TAAR1 antagonist. hTAAR1 cell line, fluorescence activation, agonist mode. activation, % at 3 µM. hit rate 2% among 2,400. AID 651955; in the data active = activation above about 37%;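 note: CHO cells stably expressing TAAR1 with calcium dye readout; 0% = DMSO vehicle and 100% = full agonist response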
* marks the source's active call; other numbers are inactive results; · = not tested or not shown.

SMILES	CHO parental Ca	TAAR1 antagonist	OX1R antag-1	GPR7 antagonist	TAAR1 agonist	OX1R antag-2	TAAR1 nonsel count	TAAR1 antag conf	Ga16 ag counter	TAAR1 ag counter
Cc1ccc(S(=O)(=O)Nc2ccccc2N=Cc2ccc([N+](=O)[O-])cc2[N+](=O)[O-])cc1	·	64*	·	·	13	·	-4	-3	0	6
O=C(CN1C(=O)NC2(CCCC2)C1=O)OCc1c(F)cccc1Cl	-6	-21	-16	·	2	21	·	·	·	·
O=C(c1ccccc1)c1ccc(-n2ccnc2)c([N+](=O)[O-])c1	-1	-5	1	-7	3	13	·	·	·	·
Cc1ccccc1Cn1nc(C)c(NC(=O)c2sc3ccccc3c2Cl)c1C	-26	55*	-15	-13	9	24	26*	41	5	4
Cc1nn(-c2ccccc2)c(C)c1NC(=O)COC(=O)CCCOc1ccccc1	10	57*	-14	·	14	14	19	38	10	9
CCC(Sc1nc2ccsc2c(=O)n1Cc1ccc(C(=O)O)cc1)C(=O)Nc1cc(Cl)ccc1C (stereo not drawn)	·	-11	·	·	4	·	·	·	·	·
Cc1ccc(C(=O)NCCN2C3=NC[C@H](Cc4ccc(O)cc4)N3C[C@H]2Cc2ccc(O)cc2)cc1Br	-4	-22	-4	·	10	20	·	·	·	·
Cc1ccccc1NC(=O)CCN1CCc2ccccc2C1	-24	104*	-28	-1	3	-2	-6	0	5	9
O=C1C2CC=CCC2C(=O)N1c1ccc(NCCc2ccc(Cl)cc2)c([N+](=O)[O-])c1 (stereo not drawn)	-7	5	-3	1	1	15	·	·	·	·
COc1ccc(-c2ccc3c(n2)CCCN3S(=O)(=O)c2ccc(C#N)cc2)cc1	·	-29	·	·	1	·	·	·	·	·
COC1CC(NC(C)=O)C(OC(=O)c2ccccc2)C(CBr)O1 (stereo not drawn)	·	1	·	·	0	·	·	·	·	·
COc1ccc(N(CC(=O)NCCSc2ccccc2)S(=O)(=O)c2ccccc2)cc1	-9	65*	-9	-13	6	14	22*	46	9	14
O=C(c1ccccc1)c1ccc2nc(-c3ccc(NC(=O)c4ccccc4F)cc3)[nH]c2c1	-7	59*	1	-15	21	36	29*	59*	9	7
Cc1ccc(/C=C2\SC(=S)N(CCC(=O)NNC(=O)c3cccnc3)C2=O)cc1	-7	34	-7	-7	12	28	·	·	·	·
O=C(O)c1ccc2c(c1Nc1ccccc1)C(=O)c1ccccc1C2=O	-4	-18	-21	-7	-3	12	·	·	·	·
Cn1c(N2CCN(C(c3ccccc3)c3ccccc3)CC2)nc2c1c(=O)[nH]c(=O)n2C	-2	67*	-24	-16	15	2	31*	50*	13*	33
Cc1cccc(Cn2nc(C(C)(C)C)cc2C(=O)Nc2ccc(F)cc2)c1	5	70*	17	-17	5	64	31*	48	3	6
COC(=O)[C@H](CC(C)C)N(Cc1ccccc1)S(=O)(=O)N(Cc1ccc(OC)cc1)[C@@H](CC(C)C)C(=O)OC	-17	6	7	·	-1	11	·	·	·	·
COc1cc(C2CC(=O)c3c([nH]c(C(=O)OCCOC(C)C)c3C)C2)cc(OC)c1OC (stereo not drawn)	31*	64*	-1	18*	9	19	35*	45	12*	13
CN(C)S(=O)(=O)NC(=O)C1=C(N2CCCC2)COC1=O	14	16	-4	·	0	6	·	·	·	·
O=C(NCCn1cc(SCc2ccc(F)cc2)c2ccccc21)c1c(F)cccc1F	42*	74*	8	3	1	11	31*	48	6	6
Oc1ccccc1Nc1nc(NCc2ccco2)c2ccccc2n1	2	-39	-14	-7	0	26	·	·	·	·
CC(=O)n1cc(N(C(=O)CCl)c2ccccc2)c2ccccc21	-6	-21	-9	-7	3	5	·	·	·	·
O=C(CCC(=O)Nc1ccc(F)cc1)N/N=C/c1ccc(Br)cc1	-14	53*	-17	13	37	5	9	34	-1	19
O=C(c1oc2ccccc2c1CSCc1ccccc1)N1CCN(c2ncccn2)CC1	-8	65*	-7	10	11	13	30*	41	5	4
SMILES	CHO parental Ca	TAAR1 antagonist	OX1R antag-1	GPR7 antagonist	TAAR1 agonist	OX1R antag-2	TAAR1 nonsel count	TAAR1 antag conf	Ga16 ag counter	TAAR1 ag counter
O=C(NCCCN1CCCCCC1)C1CCCN(S(=O)(=O)c2cccc3nsnc23)C1 (stereo not drawn)	-8	-1	-36	12	1	26	·	·	·	·
CCOC(=O)C1C(=O)C=C(c2ccccc2)CC1c1ccccc1 (stereo not drawn)	·	59*	·	·	4	·	30*	40	3	1
CCCCN1CC(COCc2ccccc2)Oc2cccc(N3CCCCC3)c2S1(=O)=O (stereo not drawn)	·	-35	·	·	-1	·	·	·	·	·
C=CCn1c(SCc2c(C)noc2C)nc2cc(C(=O)O)ccc2c1=O	-1	76*	-7	14	11	20	5	3	2	8
c1ccc(SCc2cn(C[C@H]3CC[C@@H]([C@@H]4CC[C@H](Cn5cc(CSc6ccccc6)nn5)O4)O3)nn2)cc1	-7	71*	-20	12	32	16	37*	56*	14*	12
Cc1nn(CCc2nn[nH]n2)c2nc(-c3ccc(C4CCCCC4)cc3)cc(C(F)(F)F)c12	55*	80*	33	5	8	11	89*	68*	6	3
CCN(C[C@H]1N[C@@](CC)(C(=O)OC)[C@H]2C(=O)N(C)C(=O)[C@@H]12)C(=O)c1ccccc1	-8	-5	-8	·	1	-2	·	·	·	·
CN(C(=O)c1cn(C)c2ccccc12)c1ccc(Oc2cccnc2)cc1	·	23	·	·	4	·	·	·	·	·
CC1CCCCC12NC(=O)N(CC(=O)OCC(=O)Nc1ccc(F)cc1[N+](=O)[O-])C2=O (stereo not drawn)	-9	76*	3	·	21	19	32*	53*	10	14
O=C(NCc1cccs1)C1CCC(CNS(=O)(=O)c2ccc(Br)s2)CC1 (stereo not drawn)	-8	57*	-9	-15	26	19	17	53*	7	39*
COc1oc(C(=O)NC2CCCCC2)c(-c2ccc(Cl)cc2)c1S(=O)(=O)c1ccccc1	·	8	·	·	0	·	·	·	·	·
